# Activity calls are given as the source filed them. No cut-off for these calls is given here.
# Experiments:
# [1] = test system: BaF3; experiment: Induction of apoptosis in mouse BA/F3 cells expressing NRAS-G12D mutant assessed as decrease in bcl2 levels at 1 uM after 24 hrs by Western blot analysis; type: functional, cell-based
# Method in brief: (§1)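 Cells treated 24 h with indicated concentrations (1 µM; 5 µM also used in Ba/F3-NRAS-G12D); cleaved PARP, cleaved caspase 3, bcl-2 and MCL1 detected by western blot with actin as loading control.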
# [2] = test system: BaF3; experiment: Induction of apoptosis in mouse BA/F3 cells expressing NRAS-G12D mutant assessed as increase in cleaved PARP levels at 1 uM after 24 hrs by Western blot analysis; type: functional, cell-based; method in brief: as §1
# [3] = test system: OCI-AML-3; experiment: Induction of apoptosis in human OCI-AML3 cells harboring NRAS Q61L mutant assessed as increase in cleaved caspase-3 levels at 1 uM after 24 hrs by Western blot analysis; type: functional, cell-based; method in brief: as §1
# [4] = test system: BaF3; experiment: Induction of apoptosis in mouse BA/F3 cells expressing NRAS-G12D mutant assessed as increase in cleaved caspase-3 levels at 1 uM after 24 hrs by Western blot analysis; type: functional, cell-based; method in brief: as §1
# [5] = test system: OCI-AML-3; experiment: Induction of apoptosis in human OCI-AML3 cells harboring NRAS Q61L mutant assessed as decrease in bcl2 levels at 1 uM after 24 hrs by Western blot analysis; type: functional, cell-based; method in brief: as §1
# [6] = test system: OCI-AML-3; experiment: Antileukemic activity against human OCI-AML3 cells harboring NRAS-Q61L mutant xenografted in immunodeficient mouse assessed as tumor volume at 15 mg/kg/day, po qd administered on day 21 post implantation measured on day 20 post dose (reference value: 100%); type: functional
# [7] = target: Cytoplasmic tyrosine-protein kinase BMX (Homo sapiens) (UniProt P51813); settings: 1 uM
# [8] = target: Tyrosine-protein kinase Fgr (Homo sapiens) (UniProt P09769); experiment: Inhibition of human FGR at 1 uM relative to control
# [9] = target: Platelet-derived growth factor receptor beta (Homo sapiens) (UniProt P09619); experiment: Inhibition of human PDGFRbeta at 1 uM relative to control
# [10] = target: Ephrin type-B receptor 1 (Homo sapiens) (UniProt P54762); experiment: Inhibition of human EphB1 at 1 uM relative to control
# [11] = test system: OCI-AML-3; experiment: Growth inhibition of ACK1/GCK knockdown human OCI-AML3 cells harboring NRAS-Q61L mutant at 0.5 uM after 72 hrs by celltiter-glo assay; type: functional, cell-based
# [12] = target: Epithelial discoidin domain-containing receptor 1 (Homo sapiens) (UniProt Q08345); experiment: Inhibition of human DDR1 at 1 uM relative to control
# [13] = test system: BaF3; experiment: Antileukemic activity against mouse BA/F3 cells harboring NRAS-G12D mutant allografted in immunodeficient mouse assessed as median survival time at 15 mg/kg/day, po qd administered on day 6 post implantation (reference value: 23 days); type: functional
# [14] = test system: OCI-AML-3; experiment: Induction of apoptosis in human OCI-AML3 cells harboring NRAS Q61L mutant assessed as increase in apoptotic cells after 24 hrs by annexin V/propidium iodide staining based FACS analysis; type: functional, cell-based
# Method in brief: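 Apoptosis scored by flow cytometry after FITC-annexin V/propidium iodide dual staining following 24 h exposure, at 1 µM or a range of indicated concentrations; three independent experiments, mean with SD, one-way ANOVA.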
# [15] = target: Vascular endothelial growth factor receptor 2 (Homo sapiens) (UniProt P35968); experiment: Inhibition of human KDR at 1 uM relative to control
# [16] = target: Serine/threonine-protein kinase A-Raf (Homo sapiens) (UniProt P10398); experiment: Inhibition of human ARAF at 1 uM relative to control
# [17] = test system: BaF3; experiment: Induction of apoptosis in mouse BA/F3 cells expressing NRAS-G12D mutant assessed as increase in cleaved PARP levels at 5 uM after 24 hrs by Western blot analysis; type: functional, cell-based; method in brief: as §1
# [18] = target: Tyrosine-protein kinase CSK (Homo sapiens) (UniProt P41240); experiment: Inhibition of human CSK at 1 uM relative to control
# [19] = target: Macrophage colony-stimulating factor 1 receptor (Homo sapiens) (UniProt P07333); experiment: Inhibition of human FMS at 1 uM relative to control
# [20] = test system: Mus musculus; experiment: Toxicity in immunodeficient mouse allografted with mouse BA/F3 cells harboring NRAS-G12D mutant assessed as body weight loss at 15 to 25 mg/kg/day, po qd administered on day 6 post implantation; type: organism-based; settings: in vivo
# Method in brief: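 Immunodeficient mice were given Ba/F3-NRAS-G12D/luciferase cells by tail-vein injection and then dosed orally once daily, with a vehicle-only cohort as control. Body weight was followed during treatment. The bioluminescence cohorts had n=4 and were treated for 3 weeks.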
# [21] = Cmax in mouse at 10 mg/kg, po; type: ADME, organism-based; set-up: dose 10 mg/kg, route oral; settings: in vivo
# [22] = target: Serine/threonine-protein kinase B-raf (Homo sapiens) (UniProt P15056); experiment: Inhibition of human BRAF at 1 uM relative to control
# [23] = target: Mitogen-activated protein kinase 11 (Homo sapiens) (UniProt Q15759); experiment: Inhibition of human P38beta at 1 uM relative to control
# [24] = target: RAF proto-oncogene serine/threonine-protein kinase (Homo sapiens) (UniProt P04049); settings: 1 uM
# [25] = target: Mitogen-activated protein kinase 14 (Homo sapiens) (UniProt Q16539); experiment: Inhibition of human p38alpha at 1 uM relative to control
# [26] = target: Platelet-derived growth factor receptor alpha (Homo sapiens) (UniProt P16234); experiment: Inhibition of human PDGFRa at 1 uM relative to control
# [27] = test system: BaF3; experiment: Antileukemic activity against mouse BA/F3 cells harboring NRAS-G12D mutant allografted in immunodeficient mouse assessed as median survival time at 25 mg/kg/day, po qd administered on day 6 post implantation (reference value: 23 days); type: functional
# [28] = AUCinfinity in mouse at 10 mg/kg, po; type: ADME, organism-based; set-up: dose 10 mg/kg, route oral, time infinity; settings: in vivo
# [29] = target: Proto-oncogene tyrosine-protein kinase Src (Homo sapiens) (UniProt P12931); settings: 1 uM
# [30] = MRTinfinity in mouse at 10 mg/kg, po; type: ADME, organism-based; settings: in vivo
# [31] = target: Tyrosine-protein kinase JAK2 (Homo sapiens) (UniProt O60674); experiment: Inhibition of human JAK2 at 1 uM relative to control
# [32] = target: Proto-oncogene tyrosine-protein kinase receptor Ret (Homo sapiens) (UniProt P07949); experiment: Inhibition of human RET at 1 uM relative to control
# [33] = test system: BaF3; experiment: Antileukemic activity against mouse BA/F3 cells harboring NRAS-G12D mutant/luciferase allografted in immunodeficient mouse at 15 mg/kg/day, po qd administered on day 6 post implantation measured on day 20 post implantation by bioluminescence imaging method; type: functional
# Method in brief: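 Immunodeficient mice injected via tail vein with Ba/F3-NRAS-G12D/Luc cells, dosed orally once daily (8 or 15 mg/kg/day) or vehicle for 3 weeks, n=4 per cohort; bioluminescence imaged every two days after luciferin 150 mg/kg, quantified by bio-photonic analysis.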
# [34] = Half life in mouse at 10 mg/kg, po; type: ADME, organism-based; settings: in vivo
# [35] = target: Tyrosine-protein kinase Lyn (Homo sapiens) (UniProt P07948); settings: 1 uM
# [36] = Tmax in mouse at 10 mg/kg, po; type: ADME, organism-based; settings: in vivo
# Chain of Ephrin type-B receptor 1 (Homo sapiens) (P54762 whole entry): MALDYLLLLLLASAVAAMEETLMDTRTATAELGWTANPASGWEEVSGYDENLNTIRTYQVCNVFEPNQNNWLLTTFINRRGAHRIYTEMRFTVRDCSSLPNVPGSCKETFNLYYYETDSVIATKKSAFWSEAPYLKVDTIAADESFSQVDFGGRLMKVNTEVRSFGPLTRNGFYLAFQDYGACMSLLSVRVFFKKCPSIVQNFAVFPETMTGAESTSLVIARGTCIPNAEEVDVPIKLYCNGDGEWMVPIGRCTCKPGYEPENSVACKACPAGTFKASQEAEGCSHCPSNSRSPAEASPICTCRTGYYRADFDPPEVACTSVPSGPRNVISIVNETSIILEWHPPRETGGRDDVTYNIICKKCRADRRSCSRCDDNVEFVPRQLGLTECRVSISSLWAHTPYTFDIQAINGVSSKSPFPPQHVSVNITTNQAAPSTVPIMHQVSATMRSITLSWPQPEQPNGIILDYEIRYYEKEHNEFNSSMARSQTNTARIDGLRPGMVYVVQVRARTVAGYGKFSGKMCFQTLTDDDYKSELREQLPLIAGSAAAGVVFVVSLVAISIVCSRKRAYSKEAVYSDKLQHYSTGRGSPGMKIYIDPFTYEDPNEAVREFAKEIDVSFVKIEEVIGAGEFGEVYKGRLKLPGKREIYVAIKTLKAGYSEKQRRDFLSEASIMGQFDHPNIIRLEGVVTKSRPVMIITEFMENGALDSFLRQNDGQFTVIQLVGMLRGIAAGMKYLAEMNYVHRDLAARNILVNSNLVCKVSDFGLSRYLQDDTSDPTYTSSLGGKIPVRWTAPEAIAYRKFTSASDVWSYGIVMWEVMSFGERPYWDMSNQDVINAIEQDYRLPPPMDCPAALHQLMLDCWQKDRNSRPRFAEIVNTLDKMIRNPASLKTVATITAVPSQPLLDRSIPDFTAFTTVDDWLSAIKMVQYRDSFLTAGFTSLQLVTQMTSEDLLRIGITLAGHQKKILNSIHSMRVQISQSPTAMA
# Chain of Macrophage colony-stimulating factor 1 receptor (Homo sapiens) (P07333 whole entry): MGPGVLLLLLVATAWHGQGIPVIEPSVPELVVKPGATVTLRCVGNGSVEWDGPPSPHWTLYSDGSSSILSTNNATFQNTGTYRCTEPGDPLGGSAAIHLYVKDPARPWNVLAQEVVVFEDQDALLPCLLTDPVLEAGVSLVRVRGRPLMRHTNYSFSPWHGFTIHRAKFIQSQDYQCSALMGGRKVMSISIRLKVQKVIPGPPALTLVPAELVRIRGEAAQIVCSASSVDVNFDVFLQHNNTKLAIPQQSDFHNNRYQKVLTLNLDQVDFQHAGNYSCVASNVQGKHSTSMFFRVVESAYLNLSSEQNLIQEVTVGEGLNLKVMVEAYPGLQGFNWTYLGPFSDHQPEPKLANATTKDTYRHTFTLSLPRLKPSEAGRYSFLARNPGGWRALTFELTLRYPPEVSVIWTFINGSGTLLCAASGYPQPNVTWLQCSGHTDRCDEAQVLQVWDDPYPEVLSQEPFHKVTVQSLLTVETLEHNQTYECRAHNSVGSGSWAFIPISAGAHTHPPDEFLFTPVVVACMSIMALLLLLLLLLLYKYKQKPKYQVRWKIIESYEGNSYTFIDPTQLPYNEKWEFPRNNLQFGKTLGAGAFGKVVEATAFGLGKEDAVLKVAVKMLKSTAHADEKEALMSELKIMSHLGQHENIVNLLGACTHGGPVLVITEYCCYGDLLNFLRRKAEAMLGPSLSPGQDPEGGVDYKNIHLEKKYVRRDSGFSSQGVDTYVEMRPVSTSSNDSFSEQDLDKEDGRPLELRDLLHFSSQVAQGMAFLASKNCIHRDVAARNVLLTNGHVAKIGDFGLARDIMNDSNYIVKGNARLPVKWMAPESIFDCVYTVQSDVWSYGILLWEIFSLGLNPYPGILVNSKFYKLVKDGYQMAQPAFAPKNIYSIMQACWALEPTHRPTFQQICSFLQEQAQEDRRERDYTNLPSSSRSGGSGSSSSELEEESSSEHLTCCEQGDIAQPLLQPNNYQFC
# Chain of RAF proto-oncogene serine/threonine-protein kinase (Homo sapiens) (P04049 whole entry): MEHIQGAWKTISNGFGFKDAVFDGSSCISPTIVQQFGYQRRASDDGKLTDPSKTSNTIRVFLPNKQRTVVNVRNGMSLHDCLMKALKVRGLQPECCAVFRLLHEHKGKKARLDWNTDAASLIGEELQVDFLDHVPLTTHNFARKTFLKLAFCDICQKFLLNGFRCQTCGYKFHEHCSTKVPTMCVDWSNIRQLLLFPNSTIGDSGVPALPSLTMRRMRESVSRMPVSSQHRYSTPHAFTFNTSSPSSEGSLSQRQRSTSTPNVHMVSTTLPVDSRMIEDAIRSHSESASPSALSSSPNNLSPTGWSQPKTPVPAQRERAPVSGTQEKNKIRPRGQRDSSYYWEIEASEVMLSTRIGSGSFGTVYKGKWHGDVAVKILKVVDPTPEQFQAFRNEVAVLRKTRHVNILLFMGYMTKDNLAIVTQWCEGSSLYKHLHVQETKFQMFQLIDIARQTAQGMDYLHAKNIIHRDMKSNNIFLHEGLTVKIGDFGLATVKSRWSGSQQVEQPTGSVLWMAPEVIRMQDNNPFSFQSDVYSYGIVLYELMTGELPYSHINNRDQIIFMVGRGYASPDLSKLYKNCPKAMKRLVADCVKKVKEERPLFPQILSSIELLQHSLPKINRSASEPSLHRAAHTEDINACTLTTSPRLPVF
# Chain of Tyrosine-protein kinase JAK2 (Homo sapiens) (O60674 whole entry): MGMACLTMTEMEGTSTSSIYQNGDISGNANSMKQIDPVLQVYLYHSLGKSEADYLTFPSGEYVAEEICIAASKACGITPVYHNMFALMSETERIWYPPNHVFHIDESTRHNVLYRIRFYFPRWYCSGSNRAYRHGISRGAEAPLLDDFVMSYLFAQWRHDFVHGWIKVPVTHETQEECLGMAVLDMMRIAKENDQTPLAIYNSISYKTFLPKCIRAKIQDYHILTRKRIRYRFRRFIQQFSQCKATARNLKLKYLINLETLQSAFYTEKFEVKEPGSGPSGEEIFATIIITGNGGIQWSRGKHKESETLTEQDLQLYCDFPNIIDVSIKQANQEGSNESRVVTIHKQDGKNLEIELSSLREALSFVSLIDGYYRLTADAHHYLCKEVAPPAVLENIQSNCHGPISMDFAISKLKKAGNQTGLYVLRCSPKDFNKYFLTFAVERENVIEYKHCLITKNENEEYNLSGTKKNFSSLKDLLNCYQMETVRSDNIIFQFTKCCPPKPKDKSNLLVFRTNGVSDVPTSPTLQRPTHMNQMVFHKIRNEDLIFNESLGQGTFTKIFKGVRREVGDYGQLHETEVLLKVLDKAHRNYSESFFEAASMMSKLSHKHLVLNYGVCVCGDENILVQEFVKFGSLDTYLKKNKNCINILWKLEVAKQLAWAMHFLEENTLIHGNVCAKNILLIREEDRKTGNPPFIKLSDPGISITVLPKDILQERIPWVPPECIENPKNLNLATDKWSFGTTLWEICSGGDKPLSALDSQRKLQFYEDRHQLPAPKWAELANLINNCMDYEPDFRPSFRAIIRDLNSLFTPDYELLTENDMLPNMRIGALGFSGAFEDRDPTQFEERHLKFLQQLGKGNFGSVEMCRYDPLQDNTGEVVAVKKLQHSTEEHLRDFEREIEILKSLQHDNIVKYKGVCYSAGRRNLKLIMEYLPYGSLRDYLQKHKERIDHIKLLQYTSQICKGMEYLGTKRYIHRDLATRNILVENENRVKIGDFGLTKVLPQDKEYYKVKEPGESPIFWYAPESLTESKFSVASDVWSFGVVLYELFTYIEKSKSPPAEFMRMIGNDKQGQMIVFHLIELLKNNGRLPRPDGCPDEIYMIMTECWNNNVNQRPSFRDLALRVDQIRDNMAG
# Chain of Tyrosine-protein kinase Fgr (Homo sapiens) (P09769 2-529 limits assumed): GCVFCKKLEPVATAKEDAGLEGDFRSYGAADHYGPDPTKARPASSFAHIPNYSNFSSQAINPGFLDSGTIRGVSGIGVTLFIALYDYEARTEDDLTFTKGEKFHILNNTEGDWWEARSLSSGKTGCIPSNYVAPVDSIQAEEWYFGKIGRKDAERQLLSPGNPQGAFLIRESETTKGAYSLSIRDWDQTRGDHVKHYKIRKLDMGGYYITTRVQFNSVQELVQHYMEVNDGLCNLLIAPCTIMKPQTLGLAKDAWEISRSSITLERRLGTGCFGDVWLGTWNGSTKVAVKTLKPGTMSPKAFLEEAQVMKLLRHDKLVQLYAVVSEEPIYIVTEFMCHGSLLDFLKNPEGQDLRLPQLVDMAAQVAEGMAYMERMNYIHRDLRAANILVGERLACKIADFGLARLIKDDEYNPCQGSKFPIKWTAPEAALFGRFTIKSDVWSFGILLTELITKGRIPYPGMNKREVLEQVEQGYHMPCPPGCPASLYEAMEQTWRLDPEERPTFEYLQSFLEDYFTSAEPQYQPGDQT
# Chain of Serine/threonine-protein kinase B-raf (Homo sapiens) (P15056 whole entry): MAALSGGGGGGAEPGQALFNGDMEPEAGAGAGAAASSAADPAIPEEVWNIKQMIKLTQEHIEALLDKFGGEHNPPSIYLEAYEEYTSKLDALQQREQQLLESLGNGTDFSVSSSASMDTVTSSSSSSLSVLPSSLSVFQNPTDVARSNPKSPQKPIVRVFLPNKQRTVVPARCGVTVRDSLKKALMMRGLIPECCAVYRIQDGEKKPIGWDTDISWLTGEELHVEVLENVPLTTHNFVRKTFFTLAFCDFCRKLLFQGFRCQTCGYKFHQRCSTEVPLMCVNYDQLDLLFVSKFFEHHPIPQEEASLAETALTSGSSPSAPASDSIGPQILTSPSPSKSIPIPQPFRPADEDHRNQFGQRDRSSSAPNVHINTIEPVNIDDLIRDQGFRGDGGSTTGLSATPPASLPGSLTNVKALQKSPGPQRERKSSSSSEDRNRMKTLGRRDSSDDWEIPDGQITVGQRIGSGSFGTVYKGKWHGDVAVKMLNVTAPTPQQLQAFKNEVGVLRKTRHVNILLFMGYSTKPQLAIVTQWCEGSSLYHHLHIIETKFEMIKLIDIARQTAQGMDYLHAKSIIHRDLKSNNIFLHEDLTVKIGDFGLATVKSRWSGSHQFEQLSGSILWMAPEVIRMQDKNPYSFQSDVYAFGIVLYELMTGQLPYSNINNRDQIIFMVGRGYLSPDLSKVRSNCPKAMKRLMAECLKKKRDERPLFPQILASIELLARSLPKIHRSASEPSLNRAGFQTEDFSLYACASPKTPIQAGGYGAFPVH
smiles,measurement,setting,value
CC(=O)N1CCN(c2ccc(Nc3ncc4c(n3)N(C)C(=O)N(c3cc(NC(=O)c5cccc(C(F)(F)F)c5)ccc3C)C4)cn2)CC1,Activity,[1],Active
same,Activity,[2],Active
same,Activity,[3],Active
same,Activity,[4],Active
same,Activity,[5],Active
Cc1ccc(NC(=O)c2cccc(C(F)(F)F)c2)cc1N1Cc2cnc(N)nc2N(C)C1=O,Activity,[6],41.9%
same,inhibition,[7],99.4%
same,inhibition,[8],99.1%
same,inhibition,[9],98.1%
same,inhibition,[10],96.9%
same,growth inhibition (GI),[11],Active
same,inhibition,[12],97.8%
same,MSD,[13],29 days
same,Activity,[14],Dose-dependent effect
same,inhibition,[15],96.4%
same,inhibition,[16],99%
same,Activity,[17],Active
same,inhibition,[18],98.9%
same,inhibition,[19],99.1%
same,Activity,[20],Non-Toxic
same,Activity,[3],Active
same,Cmax,[21],2410 ng/mL
same,inhibition,[22],99.1%
same,inhibition,[23],98%
same,inhibition,[24],99.4%
same,inhibition,[25],98.9%
same,Activity,[5],Active
same,inhibition,[26],95%
same,MSD,[27],35 days
same,AUC(0-inf),[28],52500 ng·h/mL
same,inhibition,[29],100%
same,MRT inf,[30],18.1 h
same,inhibition,[31],94.4%
same,inhibition,[32],98.7%
same,Activity,[33],>50%
same,half-life,[34],12.4 h
same,inhibition,[35],99.4%
same,Tmax,[36],2.7 h

# Reference: ChEMBL document CHEMBL4196175, “First SAR Study for Overriding NRAS Mutant Driven Acute Myeloid Leukemia” (J Med Chem, 2018)
